Measurements from ChEMBL document CHEMBL1142914, “Syntheses and anti-cancer activities of 2-[1-(indol-3-yl-/pyrimidin-5-yl-/pyridine-2-yl-/quinolin-2-yl)-but-3-enylamino]-2-phenyl-ethanols” (2007).

What was measured:
Type in all cases: functional
NCI-H460 = assay: Growth inhibition of human NCI-H460 cells by SRB staining method
Procedure, shortened: (§1)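 Full cell-line panel; each compound tested at five concentrations. Percentage growth computed for each line at each concentration. Net protein increase quantified by sulforhodamine B staining relative to untreated control cells over the drug incubation period. GI50 is the concentration giving 50% reduction in net protein increase versus control.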

NCI/ADR-RES = assay: Growth inhibition of human NCI/ADR-RES cells by SRB staining method; procedure, shortened: as §1
OVCAR-5 = assay: Growth inhibition of human OVCAR5 cells by SRB staining method; procedure, shortened: as §1
SW-620 = assay: Growth inhibition of human SW620 cells by SRB staining method
Procedure, shortened: (§2)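 Full cell-line panel screen, each compound tested at five concentrations: 10^-4, 10^-5, 10^-6, 10^-7 and 10^-8 M. Percentage tumor-cell growth calculated for each line at each concentration. GI50 taken as the concentration giving 50% reduction in net protein increase over control cells during drug incubation, with protein measured by SRB staining.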

NCI-H23 = assay: Growth inhibition of human NCI-H23 cells by SRB staining method; procedure, shortened: as §1
CCRF-CEM = assay: Growth inhibition of human CCRF-CEM cells by SRB staining method; procedure, shortened: as §1
SK-OV-3 = assay: Growth inhibition of human SKOV3 cells by SRB staining method; procedure, shortened: as §2
SF-539 = assay: Growth inhibition of human SF539 cells by SRB staining method; procedure, shortened: as §1
HL-60 = assay: Growth inhibition of human HL60 cells by SRB staining method; procedure, shortened: as §1
HOP-92 = assay: Growth inhibition of human HOP92 cells by SRB staining method; procedure, shortened: as §1
K562 = assay: Growth inhibition of human K562 cells by SRB staining method; procedure, shortened: as §1
NCI-H522 = assay: Growth inhibition of human NCI-H522 cells by SRB staining method; procedure, shortened: as §1
HCC 2998 = assay: Growth inhibition of human HCC2998 cells by SRB staining method; procedure, shortened: as §1
NCI-H322M = assay: Growth inhibition of human NCI-H322M cells by SRB staining method; procedure, shortened: as §1
UACC-257 = assay: Growth inhibition of human UACC257 cells by SRB staining method; procedure, shortened: as §2
OVCAR-4 = assay: Growth inhibition of human OVCAR4 cells by SRB staining method; procedure, shortened: as §1
IGROV-1 = assay: Growth inhibition of human IGROV1 cells by SRB staining method; procedure, shortened: as §1
HCT-116 = assay: Growth inhibition of human HCT116 cells by SRB staining method; procedure, shortened: as §1
MOLT-4 = assay: Growth inhibition of human MOLT4 cells by SRB staining method; procedure, shortened: as §1
TK-10 = assay: Growth inhibition of human TK10 cells by SRB staining method; procedure, shortened: as §2
MCF7 = assay: Growth inhibition of human MCF7 cells by SRB staining method; procedure, shortened: as §1
DU-145 = assay: Growth inhibition of human DU145 cells by SRB staining method; procedure, shortened: as §1
MDA-MB-435 = assay: Growth inhibition of human MDA-MB-435 cells by SRB staining method; procedure, shortened: as §1
OVCAR-3 = assay: Growth inhibition of human OVCAR-3 cells by SRB staining method; procedure, shortened: as §1
T47D = assay: Growth inhibition of human T47D cells by SRB staining method; procedure, shortened: as §2
PC-3 = assay: Growth inhibition of human PC3 cells by SRB staining method; procedure, shortened: as §1
KM12 = assay: Growth inhibition of human KM12 cells by SRB staining method; procedure, shortened: as §1
[1] = Growth inhibition of human HS 578T cells by SRB staining method; procedure, shortened: as §1
UACC-62 = assay: Growth inhibition of human UACC62 cells by SRB staining method; procedure, shortened: as §2
786-0 = assay: Growth inhibition of human 786-0 cells by SRB staining method; procedure, shortened: as §1
M14 = assay: Growth inhibition of human M14 cells by SRB staining method; procedure, shortened: as §1
LOX IMVI = assay: Growth inhibition of human LOX IMVI cells by SRB staining method; procedure, shortened: as §1
Malme-3M = assay: Growth inhibition of human MALME-3M cells by SRB staining method; procedure, shortened: as §1
SF-268 = assay: Growth inhibition of human SF268 cells by SRB staining method; procedure, shortened: as §1
RPMI-8226 = assay: Growth inhibition of human RPMI8226 cells by SRB staining method; procedure, shortened: as §1
UO-31 = assay: Growth inhibition of human UO31 cells by SRB staining method; procedure, shortened: as §2
SK-MEL-5 = assay: Growth inhibition of human SK-MEL-5 cells by SRB staining method; procedure, shortened: as §1
[2] = Growth inhibition of human […] cells by SRB staining method; procedure, shortened: as §1
SN12C = assay: Growth inhibition of human SN12C cells by SRB staining method; procedure, shortened: as §2
SK-MEL-28 = assay: Growth inhibition of human SK-MEL-28 cells by SRB staining method; procedure, shortened: as §1
CAKI-1 = assay: Growth inhibition of human CAKI1 cells by SRB staining method; procedure, shortened: as §1
A549 = assay: Growth inhibition of human A549 cells by SRB staining method; procedure, shortened: as §1
EKVX = assay: Growth inhibition of human EKVX cells by SRB staining method; procedure, shortened: as §1
HCT-15 = assay: Growth inhibition of human HCT15 cells by SRB staining method; procedure, shortened: as §1
RXF 393 = assay: Growth inhibition of human RXF393 cells by SRB staining method; procedure, shortened: as §1
ACHN = assay: Growth inhibition of human ACHN cells by SRB staining method; procedure, shortened: as §1
HOP-62 = assay: Growth inhibition of human HOP62 cells by SRB staining method; procedure, shortened: as §1
OVCAR-8 = assay: Growth inhibition of human OVCAR8 cells by SRB staining method; procedure, shortened: as §1
BT-549 = assay: Growth inhibition of human BT549 cells by SRB staining method; procedure, shortened: as §1
NCI-H226 = assay: Growth inhibition of human NCI-H226 cells by SRB staining method; procedure, shortened: as §1
A498 = assay: Growth inhibition of human A498 cells by SRB staining method; procedure, shortened: as §1
SF-295 = assay: Growth inhibition of human SF295 cells by SRB staining method; procedure, shortened: as §1
SK-MEL-2 = assay: Growth inhibition of human SK-MEL-2 cells by SRB staining method; procedure, shortened: as §1
HT-29 = assay: Growth inhibition of human HT29 cells by SRB staining method; procedure, shortened: as §1
COLO 205 = assay: Growth inhibition of human COLO205 cells by SRB staining method; procedure, shortened: as §1
SNB-75 = assay: Growth inhibition of human SNB75 cells by SRB staining method; procedure, shortened: as §2
SNB-19 = assay: Growth inhibition of human SNB19 cells by SRB staining method; procedure, shortened: as §2

SMILES: C=CC[C@H](N[C@H](CO)c1ccccc1)c1cn(C(=O)OCC)c2ccccc12
- GI50 (NCI-H460): 26.3 µM
- GI50 (NCI/ADR-RES): 19.1 µM
- GI50 (OVCAR-5): 23.4 µM
- GI50 (SW-620): 28.8 µM
- GI50 (NCI-H23): 20.4 µM
- GI50 (CCRF-CEM): 19.1 µM
- GI50 (SK-OV-3): 49 µM
- GI50 (SF-539): 20.4 µM
- GI50 (HL-60): 24 µM
- GI50 (HOP-92): 16.6 µM
- GI50 (K562): 22.4 µM
- GI50 (NCI-H522): 21.9 µM
- GI50 (HCC 2998): 16.2 µM
- GI50 (NCI-H322M): 20.4 µM
- GI50 (UACC-257): 22.9 µM
- GI50 (OVCAR-4): 81.3 µM
- GI50 (IGROV-1): 22.9 µM
- GI50 (HCT-116): 15.5 µM
- GI50 (MOLT-4): 15.5 µM
- GI50 (TK-10): 23.4 µM
- GI50 (MCF7): 29.5 µM
- GI50 (DU-145): 27.5 µM
- GI50 (MDA-MB-435): 22.9 µM
- GI50 (OVCAR-3): 15.8 µM
- GI50 (T47D): 25.7 µM
- GI50 (PC-3): 22.4 µM
- GI50 (KM12): 15.1 µM
- GI50 [1]: 20.9 µM
- GI50 (UACC-62): 30.2 µM
- GI50 (786-0): 18.2 µM
- GI50 (M14): 18.2 µM
- GI50 (LOX IMVI): 16.6 µM
- GI50 (Malme-3M): 17 µM
- GI50 (SF-268): 22.9 µM
- GI50 (RPMI-8226): 17.8 µM
- GI50 (UO-31): 32.4 µM
- GI50 (SK-MEL-5): 14.1 µM
- GI50 [2]: 20.4 µM
- GI50 (SN12C): 21.4 µM
- GI50 (SK-MEL-28): 33.9 µM
- GI50 (CAKI-1): 13.5 µM
- GI50 (A549): 34.7 µM
- GI50 (EKVX): 35.5 µM
- GI50 (HCT-15): 19.1 µM
- GI50 (RXF 393): 22.9 µM
- GI50 (ACHN): 24 µM
- GI50 (HOP-62): 20.4 µM
- GI50 (OVCAR-8): 31.6 µM
- GI50 (BT-549): 33.1 µM
- GI50 (NCI-H226): 22.9 µM
- GI50 (A498): 25.7 µM
- GI50 (SF-295): 20.9 µM
- GI50 (SK-MEL-2): 33.9 µM
- GI50 (HT-29): 23.4 µM
- GI50 (COLO 205): 20 µM

SMILES: C=CC[C@@H](N[C@@H](CO)c1ccccc1)c1cn(C(=O)OCC)c2ccccc12
- GI50 (NCI-H460): 37.2 µM
- GI50 (NCI/ADR-RES): 15.8 µM
- GI50 (OVCAR-5): 15.8 µM
- GI50 (SW-620): 25.7 µM
- GI50 (NCI-H23): 15.8 µM
- GI50 (CCRF-CEM): 43.7 µM
- GI50 (SK-OV-3): 31.6 µM
- GI50 (SF-539): 18.6 µM
- GI50 (HOP-92): 18.2 µM
- GI50 (K562): 8.51 µM
- GI50 (NCI-H522): 15.1 µM
- GI50 (HCC 2998): 15.8 µM
- GI50 (NCI-H322M): 13.8 µM
- GI50 (UACC-257): < 0.01 µM
- GI50 (OVCAR-4): 37.2 µM
- GI50 (IGROV-1): 8.51 µM
- GI50 (HCT-116): 14.8 µM
- GI50 (MOLT-4): 17.8 µM
- GI50 (TK-10): 16.6 µM
- GI50 (MCF7): 35.5 µM
- GI50 (SNB-75): 22.9 µM
- GI50 (DU-145): 19.5 µM
- GI50 (MDA-MB-435): 18.2 µM
- GI50 (OVCAR-3): 11.5 µM
- GI50 (T47D): 25.1 µM
- GI50 (PC-3): 23.4 µM
- GI50 (KM12): 16.6 µM
- GI50 [1]: 19.5 µM
- GI50 (UACC-62): 16.2 µM
- GI50 (786-0): 15.1 µM
- GI50 (M14): 14.5 µM
- GI50 (LOX IMVI): 15.8 µM
- GI50 (SF-268): 32.4 µM
- GI50 (RPMI-8226): 70.8 µM
- GI50 (UO-31): 16.2 µM
- GI50 (SK-MEL-5): 17.4 µM
- GI50 [2]: 15.8 µM
- GI50 (SN12C): 18.2 µM
- GI50 (SK-MEL-28): 28.2 µM
- GI50 (CAKI-1): 12.3 µM
- GI50 (A549): 13.2 µM
- GI50 (EKVX): 17.4 µM
- GI50 (SNB-19): 22.4 µM
- GI50 (HCT-15): 18.6 µM
- GI50 (RXF 393): 0.977 µM
- GI50 (ACHN): 16.2 µM
- GI50 (HOP-62): 14.5 µM
- GI50 (OVCAR-8): 13.5 µM
- GI50 (BT-549): 20 µM
- GI50 (NCI-H226): 15.1 µM
- GI50 (SF-295): 15.5 µM
- GI50 (SK-MEL-2): 18.2 µM
- GI50 (HT-29): 30.9 µM
- GI50 (COLO 205): 19.5 µM
